# Experimental data from different studies.
# Compare with care: the assays were run in different laboratories.
# Cell line: MDA-MB-435
# Observed: cell growth or viability
Structure (SMILES),assay,conditions,measurement,value
CCOC(=O)c1[nH]c(Br)c(-c2ccc(Br)cc2)c1Br,SRB,,IC50,312 nM
O=C1NC(=NCc2cccs2)S/C1=C\c1ccc2ncccc2c1,,,IC50,6600 nM
COc1ccc(C(=O)/C=C/c2ccc(Cl)c(Cl)c2)cc1S(N)(=O)=O,SRB,48 h,GI50,2400 nM
CCOC(=O)c1[nH]c(Br)c(-c2ccc(Cl)c(Cl)c2)c1Br,SRB,,IC50,806 nM
COc1cc(-c2ccc(-c3ccc(C(=N)N)nc3)s2)cc(OC)c1OC,SRB,,GI50,1620 nM
CCOC(=O)c1[nH]c(Br)c(-c2ccc(OC(F)(F)F)cc2)c1Br,SRB,,IC50,1700 nM
COc1ccc(C(=O)/C=C/c2cccc(Cl)c2)cc1S(N)(=O)=O,SRB,10 µM,inhibition,86%
CC(C)C[C@H](NC(=O)[C@H](Cc1ccccc1)NC(=O)c1cnccn1)B(O)O,ATP luminescence,,IC50,8 nM
CCOC(=O)c1[nH]c(Br)c(-c2cccc(OC)c2)c1Br,SRB,,IC50,633 nM
COc1ccc(C(=O)/C=C/c2cccc(Br)c2)cc1S(N)(=O)=O,SRB,10 µM,inhibition,106%
COc1ccc(N(C)c2ncnc3c2CCC3)cc1,SRB,,IC50,50.4 nM
COc1ccc(C(=O)/C=C/c2c(F)cccc2Cl)cc1S(N)(=O)=O,SRB,10 µM,inhibition,93%
COc1cccc(Oc2ccccc2NC(=O)CNC(=O)c2cccc3ccccc23)c1,SRB,48 h,GI50,70.8 nM
